These results are taken from ChEMBL document CHEMBL3808346, “Optimization of the phenylurea moiety in a phosphoinositide 3-kinase (PI3K) inhibitor to improve water solubility and the PK profile by introducing a solubilizing group and ortho substituents” (Bioorg Med Chem, 2016).

SMILES strings stand for the structures. Converted amounts (≈) assume the structure as drawn. Where only a bound is given, the exact number is not on record here.

Series [1] is described as follows: Solubility of compound in FaSSIF at pH 6.5 by HPLC-UV analysis. The class given is physicochemical. Put shortly: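 A 4-mM or 1-mM DMSO stock was freeze-dried and the residue taken up in FaSSIF (pH 6.5: sodium taurocholate, lecithin, KH2PO4, KCl, NaOH). Sonicated 10 min, shaken 2 h, centrifuged 10 min at 3000 rpm and filtered. Filtrate measured by HPLC-UV against each compound's calibration curve.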

Series [2] deals with PI3-kinase p110-alpha/p85-alpha (Homo sapiens, UniProt P42336). In words: Inhibition of human PI3K p110alpha/p85alpha expressed in baculovirus preincubated for 20 mins followed by addition of phosphorylate phosphatidylinositol-4,5-bisphosphate as substrate and ATP measured after 15 mins by AlphaScreen competition assay. Put shortly:
(§1)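 Purified baculovirus-expressed human p110/p85α preincubated with compound 20 min at room temperature. Then 4 µM PI(4,5)P2 and 10 µM ATP (5 mM Hepes pH 7.5, 2.5 mM MgCl2) added for 15 min at 37 °C. PIP3 product detected by AlphaScreen competition using GST-GRP1, biotin-PIP3 and anti-GST acceptor/streptavidin donor beads, 1 h at room temperature.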
On the technique in general: Alpha assays give light when donor and acceptor beads are brought close together.

Series [3] can be described thus: AUC in Balb/c nude mouse at 50 mg/kg, po measured after 24 hrs by LC-MS/MS analysis. The format is ADME, organism-based. The arrangement: dose 50 mg/kg, time < 24 hr, route oral. Particulars: in vivo. In short, it runs like this:
(§2)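 Female BALB/c-nu mice, n=2 per group, single oral dose of 50 mg/kg given as a solution in 10% DMSO, 10% Cremophor EL, 15% PEG400, 15% HPCD. Heparinized blood drawn at 0.25, 2, 4, 7 and 24 h; plasma stored at –80 °C. Plasma levels by LC–MS/MS; parameters by non-compartmental analysis.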

The nature of series [4]: Cmax in Balb/c nude mouse at 50 mg/kg, po measured after 24 hrs by LC-MS/MS analysis. The arrangement: dose 50 mg/kg, route oral. The format is ADME, organism-based. Particulars: in vivo. Put shortly:
as §2

A short description of series [5]: Metabolic stability in mouse liver microsomes assessed as clearance. The format is ADME. The following applies: read-out: CLH. For orientation: Liver microsomes are vesicles of endoplasmic reticulum, rich in cytochrome P450 enzymes.
The nature of series [6]: Metabolic stability in human liver microsomes assessed as clearance. The format is ADME. The following applies: read-out: CLH.
The target of another series is PI3K p110 beta/p85 alpha (Homo sapiens, UniProt P42338). In words: Inhibition of human PI3K p110beta/p85alpha expressed in baculovirus preincubated for 20 mins followed by addition of phosphorylate phosphatidylinositol-4,5-bisphosphate as substrate and ATP measured after 15 mins by AlphaScreen competition assay. In short, it runs like this:
as §1

A short description of series [7]: Antiproliferative activity against PTEN negative human PC3 cells measured after 96 hrs by CCK-8 assay. The format is functional, cell-based. Particulars: PC-3, 96 h. In short, it runs like this:
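PC-3 prostate cells (ATCC) exposed to a range of compound concentrations for 96 hours; growth inhibition read with Cell Counting Kit-8.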
For orientation: Tetrazolium assays rely on reduction of a dye to a coloured formazan, in cell work by metabolically active cells.

Series [8] can be described thus: Permeability of compound by PAMPA method. The class given is ADME. Particulars: read-out: permeability.
Series [9] can be described thus: Antitumor activity PTEN negative human PC3 cells xenografted into nude mouse assessed as tumor growth inhibition at 6.25 mg/kg, qd administered orally for 11 days. The class given is functional. Particulars: PC-3, po, 264 h, read-out: TGI. In short, it runs like this: (§3)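 PC-3 grown as subcutaneous tumors in nude mice; dosing began (day 0) at about 130 mm3. Four mice per group, randomized to vehicle or drug by oral sonde once daily on days 0–10; vehicle 10% DMSO, 10% Cremophor EL, 15% PEG400, 15% HPCD. TV = (L W²)/2; TGI = [1 − (T − T0)/(C − C0)] × 100; body weight as W/W0 × 100.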

A further series relates to Mus musculus. In words: Toxicity in nude mouse xenografted with PTEN negative human PC3 cells assessed as body weight loss. The format is organism-based, PC-3. Particulars: in vivo. Put shortly:
as §3

Chain of PI3-kinase p110-alpha/p85-alpha (P27986 whole entry): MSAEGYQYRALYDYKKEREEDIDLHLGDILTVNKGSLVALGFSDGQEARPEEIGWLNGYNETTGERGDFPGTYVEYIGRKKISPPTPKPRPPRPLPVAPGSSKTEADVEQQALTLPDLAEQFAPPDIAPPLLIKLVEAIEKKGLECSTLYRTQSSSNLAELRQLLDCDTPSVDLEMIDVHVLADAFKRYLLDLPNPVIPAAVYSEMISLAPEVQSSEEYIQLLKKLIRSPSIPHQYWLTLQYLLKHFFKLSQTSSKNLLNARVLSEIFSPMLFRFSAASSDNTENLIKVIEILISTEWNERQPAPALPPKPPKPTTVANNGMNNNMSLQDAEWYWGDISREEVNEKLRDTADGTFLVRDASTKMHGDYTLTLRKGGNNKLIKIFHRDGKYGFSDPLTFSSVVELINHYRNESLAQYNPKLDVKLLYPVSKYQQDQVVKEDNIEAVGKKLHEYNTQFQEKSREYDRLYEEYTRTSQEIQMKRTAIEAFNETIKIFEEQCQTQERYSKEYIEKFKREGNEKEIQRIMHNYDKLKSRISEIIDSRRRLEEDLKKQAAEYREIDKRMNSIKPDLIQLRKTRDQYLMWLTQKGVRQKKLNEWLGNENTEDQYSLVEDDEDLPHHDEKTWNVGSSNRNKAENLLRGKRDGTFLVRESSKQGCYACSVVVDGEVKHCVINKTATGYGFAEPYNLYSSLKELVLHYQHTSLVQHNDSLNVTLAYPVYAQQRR
Chain of PI3-kinase p110-alpha/p85-alpha (P42336 whole entry): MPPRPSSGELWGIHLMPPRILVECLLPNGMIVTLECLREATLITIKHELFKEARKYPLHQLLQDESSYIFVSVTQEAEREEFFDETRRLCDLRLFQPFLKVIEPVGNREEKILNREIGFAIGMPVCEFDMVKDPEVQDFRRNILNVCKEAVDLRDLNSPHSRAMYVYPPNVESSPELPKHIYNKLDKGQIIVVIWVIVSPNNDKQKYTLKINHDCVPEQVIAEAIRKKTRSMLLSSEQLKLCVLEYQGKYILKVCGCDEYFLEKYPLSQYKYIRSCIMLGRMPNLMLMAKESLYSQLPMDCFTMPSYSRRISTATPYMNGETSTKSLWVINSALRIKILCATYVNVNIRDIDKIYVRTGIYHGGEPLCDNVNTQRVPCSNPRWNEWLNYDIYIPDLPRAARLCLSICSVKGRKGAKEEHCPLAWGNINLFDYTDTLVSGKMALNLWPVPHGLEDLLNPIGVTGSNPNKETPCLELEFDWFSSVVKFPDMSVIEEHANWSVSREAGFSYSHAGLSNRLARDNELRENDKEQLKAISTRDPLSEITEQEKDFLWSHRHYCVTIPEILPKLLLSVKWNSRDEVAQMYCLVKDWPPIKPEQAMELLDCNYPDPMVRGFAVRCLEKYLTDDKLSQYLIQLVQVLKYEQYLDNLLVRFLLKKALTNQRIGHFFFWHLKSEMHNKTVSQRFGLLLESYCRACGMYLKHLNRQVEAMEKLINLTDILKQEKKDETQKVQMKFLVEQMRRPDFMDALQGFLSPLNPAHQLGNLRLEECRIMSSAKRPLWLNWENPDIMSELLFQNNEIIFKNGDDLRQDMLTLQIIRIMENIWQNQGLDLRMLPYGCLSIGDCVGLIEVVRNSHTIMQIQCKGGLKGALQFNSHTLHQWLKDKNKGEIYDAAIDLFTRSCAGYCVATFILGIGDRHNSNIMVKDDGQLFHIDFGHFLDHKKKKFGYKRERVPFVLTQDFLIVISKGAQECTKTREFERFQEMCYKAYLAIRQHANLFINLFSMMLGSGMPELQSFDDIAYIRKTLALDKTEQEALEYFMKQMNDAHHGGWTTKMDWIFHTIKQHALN
Chain of PI3K p110 beta/p85 alpha (P27986 whole entry): as the sequence (P27986 whole entry) above
Chain of PI3K p110 beta/p85 alpha (P42338 whole entry): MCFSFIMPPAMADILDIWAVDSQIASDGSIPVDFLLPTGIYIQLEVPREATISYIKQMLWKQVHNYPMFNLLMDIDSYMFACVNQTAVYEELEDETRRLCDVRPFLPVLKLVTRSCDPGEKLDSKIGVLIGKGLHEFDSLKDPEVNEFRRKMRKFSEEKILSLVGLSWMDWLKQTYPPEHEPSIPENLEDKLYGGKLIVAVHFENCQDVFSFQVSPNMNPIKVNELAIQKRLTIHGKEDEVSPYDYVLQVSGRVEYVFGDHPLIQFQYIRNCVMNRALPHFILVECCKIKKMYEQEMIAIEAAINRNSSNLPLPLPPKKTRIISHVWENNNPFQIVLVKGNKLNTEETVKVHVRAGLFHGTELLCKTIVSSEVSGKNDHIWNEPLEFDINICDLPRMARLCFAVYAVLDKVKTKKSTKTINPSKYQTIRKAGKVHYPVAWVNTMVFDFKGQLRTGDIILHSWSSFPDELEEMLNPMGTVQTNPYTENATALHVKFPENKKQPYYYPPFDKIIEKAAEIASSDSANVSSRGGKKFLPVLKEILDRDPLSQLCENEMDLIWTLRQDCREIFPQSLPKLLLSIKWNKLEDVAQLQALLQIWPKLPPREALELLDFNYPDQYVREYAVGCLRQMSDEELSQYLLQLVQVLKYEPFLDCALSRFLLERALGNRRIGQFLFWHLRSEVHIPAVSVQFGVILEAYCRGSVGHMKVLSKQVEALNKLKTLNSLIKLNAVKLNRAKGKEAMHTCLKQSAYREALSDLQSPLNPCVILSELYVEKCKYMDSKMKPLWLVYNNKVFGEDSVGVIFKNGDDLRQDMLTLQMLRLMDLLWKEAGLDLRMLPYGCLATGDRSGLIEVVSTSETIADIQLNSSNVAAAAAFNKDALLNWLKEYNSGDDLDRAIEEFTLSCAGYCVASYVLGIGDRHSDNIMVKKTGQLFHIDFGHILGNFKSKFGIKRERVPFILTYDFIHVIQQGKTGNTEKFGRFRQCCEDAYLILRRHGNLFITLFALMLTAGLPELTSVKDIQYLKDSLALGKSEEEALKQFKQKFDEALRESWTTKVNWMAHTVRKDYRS

The solubility is the dissolved amount per volume that the medium holds. Turning to `Nc1ncc(-c2nc(N3CCOCC3)nc3c2CCN3c2cccnc2)cn1`, the solubility in series [1] was under 12 µg/mL.

For orientation: IC50 means the concentration that gives 50% inhibition. A low value points to greater potency in that assay. Regarding `Cc1ccccc1NC(=O)N1CCc2c(-c3cnc(N)nc3)nc(N3CCOCC3)nc21`, the half-maximal inhibitory concentration (IC50) in series [2] was found to be 52 nM. Also, the solubility in series [1] was under 14 µg/mL.

The term AUC denotes the area under the concentration-time curve, a measure of exposure. Lower therefore signals less exposure. The term Cmax denotes the highest concentration seen after dosing. Molecule `Nc1ncc(-c2nc(N3CCOCC3)nc3c2CCN3C(=O)Nc2ccccc2)cn1` displayed an AUC at 24 h in [3] of 437 ng·h/mL. In series [4], this molecule gave a Cmax of 104 ng/mL. This molecule also came in with a solubility in series [1] of under 3 µg/mL.

For the molecule `CCN1CCN(c2cc(F)c(NC(=O)N3CCc4c(-c5cnc(N)nc5)nc(N5CCOCC5)nc43)c(F)c2)CC1`, the microsomal CLint was found to be 7.6 µL/min/mg in series [5] and 2.2 µL/min/mg in series [6]. Further, the half-maximal inhibitory concentration (IC50) on PI3K p110 beta/p85 alpha was found to be 7 nM; in [7], 58 nM. Besides, in series [8], the Papp was 1.1 ×10⁻⁶ cm/s. The inhibition in vivo at 6.25 mg/kg in series [9] worked out at 82%. The molecule also had an exposure (AUC) at 24 h in series [3] of 5680 ng·h/mL. In series [4], this molecule displayed a Cmax of 460 ng/mL. In addition, in [1], the concentration in solution (solubility) was 20 µg/mL (≈ 35.3 µM). Also, in the series with Mus musculus, the Activity entry is given as “Non-toxic”.

On to `CN(C(=O)N1CCc2c(-c3cnc(N)nc3)nc(N3CCOCC3)nc21)c1ccccc1`, for which the 50% inhibitory concentration (IC50) in series [2] worked out at 130 nM. Further, the solubility in [1] is under 3 µg/mL.

As to `CC(C)c1ccccc1NC(=O)N1CCc2c(-c3cnc(N)nc3)nc(N3CCOCC3)nc21`, the IC50 in series [2] turned out to be 81 nM. Further, the concentration in solution in series [1] (solubility) was 13 µg/mL (≈ 28.2 µM).

For `Cc1nc(N)ncc1-c1nc(N2CCOCC2)nc2c1CCN2c1cccnc1`, the 50% inhibitory concentration (IC50) in series [2] worked out at 260 nM. The same molecule came in with a solubility in series [1] of 56 µg/mL (≈ 143 µM).

`CCc1ccccc1NC(=O)N1CCc2c(-c3cnc(N)nc3)nc(N3CCOCC3)nc21` had a 50% inhibitory concentration (IC50) in series [2] of 64 nM.

`CCN1CCN(c2ccc(NC(=O)N3CCc4c(-c5cnc(N)nc5)nc(N5CCOCC5)nc43)c(C)c2)CC1` showed a half-inhibitory concentration (IC50) in series [7] of 210 nM. In series [1], this molecule registered a solubility of 11 µg/mL (≈ 20.2 µM).

For the molecule `CCN1CCN(C(=O)c2ccc(NC(=O)N3CCc4c(-c5cnc(N)nc5)nc(N5CCOCC5)nc43)c(C)c2)CC1`, the values for the concentration for half-maximal inhibition (IC50) in [2] and in [7] were 26 nM and 250 nM, respectively. Further, the solubility in series [1] is under 18 µg/mL.
